Shown is part of a subset that was picked to be rich in hits.
HCT116 bCat-KO: beta-catenin-lacking colon tumor cell growth suppression; HCT116 beta-catenin knockout viability, CellTiter-Glo, 60 h; active compounds read low; hit rate 1.5% among 140,000; viability, % at 10 µM; AID 818;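 active means viability at or under a set limit, the compound median less 4 SD, cut at about 6% in these data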;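 further: 0% = Hyamine 1622 control at 20 µM and 100% = untreated cell control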
PTEN del growth: PTEN-deleted cell growth suppression. HCT116 PTEN-null viability, CellTiter-Glo, 60 h; active compounds read low. viability, % at 10 µM. hit rate 1.2% among 140,000. AID 827;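 active means viability at or below a set limit, 4 SD under the median of all tested compounds, cut at about 3.7% in these data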;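 further: PTEN knockout HCT116 line with beta catenin targeted HCT116 as companion control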
H69AR growth 86K: growth inhibitors of human H69AR lung tumor cells. hit rate 6% among 85,000. viability, % at 10 µM. H69AR lung tumor viability, ATP luminescence, 72 h; active compounds read low;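 active means viability at or below 40%; inactive means viability above 40%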;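 further: multidrug resistant small cell line overexpressing MRP-1 efflux transporter; 100% = mean luminescence of untreated control wells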
Lung fibro prol: blocks proliferation of human lung fibroblasts; AID 719; LL 47 human lung fibroblast viability, ATP luminescence; active compounds read low; hit rate 1.1% among 85,000; viability, % at 10 µM;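 active means viability at or below 50% in the single dose screen; inactive means viability above 50%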;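 further: compound exposure lasted 72 h before the ATP readout; 100% = median luminescence of untreated cell-only wells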
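Times – overnight cell rest, 72 h compound treatment at 37 °C · Test system – human lung fibroblast line LL 47, low passage · Amount – 1,150 cells in each well · Controls – cell-only wells, no compound · Doses – 0.1% DMSO in all compound wells · Measured by – CellTiter-Glo luminescence · Buffer or medium – IMEM plus 15% FBS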
HUVEC prolif 384: human endothelial cell proliferation inhibition | HUVEC proliferation, CellTiter-Glo luminescence, 72 h; active compounds read low | viability, % at 10 µM (by protocol) | hit rate 1.1% among 86,000;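 active means viability at or below 30%; inactive means viability above 30%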;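 further: 100% = median luminescence of DMSO-only cell control wells on each plate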
Starred values were filed as active, the others as inactive; / = not tested or not shown.

SMILES | HCT116 bCat-KO | PTEN del growth | H69AR growth 86K | Lung fibro prol | HUVEC prolif 384
Cc1ccc(Cn2ccc(=O)c(OCc3c(Cl)cccc3Cl)c2C)cc1 | 19.1 | 39.8 | 25.0* | 85.5 | 72.5
CCCCOc1ccc(C(=O)C(CN2CCOCC2)c2ccccc2)cc1 (stereo not drawn) | 1.9* | 2.0* | 1.0* | 92.3 | 2.3*
Cc1ccc(N2CC(C(=O)Nc3ccccc3C(=O)NC3CCCCC3)CC2=O)cc1C (stereo not drawn) | / | / | 80.5 | 104.0 | 78.7
O=C(CSc1ccc2nnc(-c3ccc(Cl)cc3)n2n1)N1CCCc2ccccc21 | 2.4* | 2.2* | / | / | /
Cc1cc(NC(=O)CSc2nc(-c3ccco3)cc(C(F)(F)F)n2)n(-c2ccccc2)n1 | 25.9 | 25.7 | / | / | /
COc1cccc2c1C(=O)C=C(C)C2=O | 1.8* | 2.9* | / | / | /
Cc1cc(NC(=O)CCCS(=O)(=O)c2nc(-c3cccs3)cc(C(F)(F)F)n2)no1 | 6.7 | 3.3* | / | / | /
C(=C1/CCCC2=C1Nc1ncnn1C2c1ccccc1)/c1ccccc1 (stereo not drawn) | 1.5* | 1.5* | 0.8* | 4.1* | 12.9*
CC(C)NC(=O)c1c2c(nc3ccccc13)CCCC2 | 95.8 | 95.9 | 33.2* | 100.3 | 88.1
CCCC(=O)Nc1ccc2oc(-c3ccncc3)nc2c1 | 99.4 | 96.6 | 95.9 | 104.2 | 110.1
CC(C)n1nc(C(=O)Nc2nc3ccc(S(C)(=O)=O)cc3s2)c2ccccc2c1=O | 29.4 | 29.3 | 91.8 | 49.8* | 106.9
CCc1nc(SCC(=O)NCc2ccccc2)c2c(=O)n(C)c(=O)n(C)c2n1 | 95.3 | 83.5 | 27.3* | 93.6 | 87.1
O=c1cc(-c2ccccc2Cl)oc2c([N+](=O)[O-])c(O)cc(O)c12 | 60.9 | 42.6 | / | / | /
CCOC(=O)CSC1=C(C#N)C(c2ccc(Cl)cc2)CC(=O)N1 (stereo not drawn) | 97.3 | 90.2 | 86.4 | 93.2 | 96.5
COc1ccc2cc(CN(CC3COCCO3)S(=O)(=O)c3c(C)cc(C)cc3C)c(=O)[nH]c2c1 (stereo not drawn) | 84.9 | 93.8 | / | / | /
O=S(=O)(c1ccc(NC2CCCc3ccccc32)nc1)N1CCOCC1 (stereo not drawn) | 83.1 | 82.2 | 80.9 | 90.0 | 95.5
CCOC(=O)c1c(NC(=O)C2c3ccccc3Oc3ccccc32)sc(C(=O)N(CC)CC)c1C | 63.7 | 55.1 | / | / | /
Cc1occc1-c1nnc(SCC(=O)N2CCc3ccccc32)o1 | 80.8 | 89.9 | 1.3* | 96.6 | 90.8
COc1ccc(-c2onc(C)c2-c2ccccc2)c(O)c1 | 49.6 | 51.5 | 31.3* | 95.4 | 84.6
CCC(C)n1ncn(-c2ccc(N3CCN(c4ccc(OCC5COC(Cn6cncn6)(c6ccc(Cl)cc6Cl)O5)cc4)CC3)cc2)c1=O (stereo not drawn) | / | / | 61.8 | 72.3 | 17.6*
Cn1c(N/N=C/c2c[nH]c3ccccc23)nc2ccccc21 | 1.5* | 0.9* | / | / | /
COc1ccccc1C(C)NC(=O)c1ccc(C)o1 (stereo not drawn) | 30.6 | 30.2 | 26.0* | 95.5 | 90.6
Cc1ccc(CSCC(=O)NN=C2CCN(C)CC2)cc1 | 90.5 | 101.4 | / | / | /
CCOc1ccc(-c2nn(-c3ccccc3)cc2/C=C2\SC(N)=NC2=O)cc1C | 1.1* | 0.7* | / | / | /
CC(C)/C=N/Nc1nc(-c2ccc(Br)cc2)cs1 | 80.6 | 86.1 | / | / | /
SMILES | HCT116 bCat-KO | PTEN del growth | H69AR growth 86K | Lung fibro prol | HUVEC prolif 384
CC(C)NC(=O)C(OC(=O)c1ccccc1)C(OC(=O)c1ccccc1)C(=O)O (stereo not drawn) | 97.0 | 106.4 | / | / | /
Cc1cccc(C(=O)N2CCN(c3ncnc4c3cnn4-c3ccccc3)CC2)c1 | 71.5 | 68.0 | 74.0 | 97.8 | 91.9
CCCS(=O)(=O)c1c(S(=O)(=O)CCC)c2c(C)cccn2c1C(=O)OC | 89.8 | 87.2 | 51.7 | 95.7 | 90.4
CCOC(=O)/C(C#N)=C1/C=CN(c2ccccc2)C=N1 | 97.2 | 94.6 | 39.1* | 103.1 | 97.8
COc1cc(/C=N/N=C(/N)c2nonc2N)cc(Br)c1OCc1ccccc1C | 20.9 | 22.1 | 61.0 | 51.5 | 51.3
Fc1ccccc1-c1csc(=Nc2cccnc2)n1CCCn1ccnc1 | 71.9 | 69.8 | / | / | /
Cc1ccc(C2=NN3C(C(=O)c4ccccc4)Oc4ccccc4C3C2)cc1 (stereo not drawn) | 76.4 | 78.5 | / | / | /
COc1ccc(NC(=O)CN(C2CCCCC2)S(C)(=O)=O)cc1OC | 111.5 | 100.3 | 83.5 | 95.9 | 98.8
COc1ccccc1N1C(=O)N(C(C)=O)C2C1Nc1ccccc1N2C (stereo not drawn) | 83.2 | 93.4 | 30.5* | 90.1 | 25.5*
Cc1cc2c(cc1C)CSC(c1ccc3ccccc3c1O)SC2 | 101.9 | 91.2 | 38.2* | 97.7 | 90.5
CCn1cc([N+](=O)[O-])c(C(=O)Nc2nc(-c3ccc(C)c(C)c3)c(C)s2)n1 | 87.8 | 70.1 | / | / | /
Cn1c(=O)n(C)c2cc(NC(=O)CSc3nnc(-c4ccccc4O)n3-c3ccccc3)ccc21 | 60.3 | 63.1 | 32.9* | 90.4 | 74.8
CCCCC1C2=C(CC(C)(C)CC2=O)OC2=C1C(=O)CC(C)(C)C2 | 87.7 | 82.1 | / | / | /
CC(C(=O)NC(=O)NCc1ccccc1)N1C(=O)c2ccccc2C1=O (stereo not drawn) | 0.9* | 0.9* | 94.4 | 100.2 | 93.5
COc1ccc(-n2nc(C(=O)Nc3ccc4c(c3)OCO4)c3ccccc3c2=O)c(OC)c1 | 10.6 | 19.6 | 7.0* | 94.3 | 72.1
COc1ccc(S(=O)(=O)CCC(=O)N(C)c2ccc(OC)cc2OC)cc1 | 0.5* | 0.4* | 93.8 | 103.3 | 103.3
C=CCn1c(=O)c(C(=O)Nc2ccccc2C(=O)OCC)c(O)c2ccccc21 | 58.5 | 56.0 | 89.8 | 90.7 | 108.3
COc1cccc(N/C(SC)=C(/C#N)C(N)=O)c1 | 76.3 | 85.7 | 28.1* | 95.0 | 79.9
CCOc1cc(/C=N/N=C(/N)c2nonc2N)cc(Br)c1OCc1ccc(Cl)cc1 | 100.5 | 107.8 | 18.2* | 28.6* | 22.2*
CC(C)Nc1nc(NC(C)C)nc(N(C#N)CCOc2ccc(Cl)cc2Cl)n1 | 65.0 | 59.8 | 27.9* | 83.6 | 86.8
COc1ccc(C2=CC(c3c(C)nn(-c4ccccc4)c3Cl)n3nnnc3N2)cc1OC (stereo not drawn) | 68.8 | 62.8 | 24.5* | 87.7 | 79.8
COCCn1nnnc1C(c1cccc(C#N)c1)N1CCCCCC1 (stereo not drawn) | 90.2 | 82.0 | 80.8 | 98.1 | 96.7
Cc1ccc(Nc2nc3ccccc3nc2-n2nc(C)cc2C)cc1 | 87.8 | 77.6 | 91.8 | 103.8 | 116.5
CC(C)COc1ccc2[nH]c3c(c2c1)CCCC3=O | 83.4 | 82.4 | 92.6 | 92.0 | 19.5*
COc1ccc(Cn2c(CCC(=O)Nc3ccc(C)c(C)c3)nc3cccnc32)cc1 | 103.8 | 88.3 | 37.4* | 104.9 | 84.5
SMILES | HCT116 bCat-KO | PTEN del growth | H69AR growth 86K | Lung fibro prol | HUVEC prolif 384
O=c1oc2c(CN3CCCCC3)c(O)ccc2cc1-c1nc2ccccc2[nH]1 | / | / | 79.1 | 103.1 | 94.4
CC(=O)Nc1ccc(C(=O)n2nc(C)cc2C)cc1 | 91.0 | 99.4 | 92.8 | 102.3 | 101.6
COc1cc(NS(=O)(=O)c2ccc(C)cc2C)cc(OC)c1OC | 41.5 | 48.2 | 24.5* | 93.6 | 86.7
Cc1cc(N/N=C/c2ccccc2Cl)nc(NCc2ccccc2)n1 | 42.1 | 26.3 | / | / | /
O=C(Oc1ccc(NC2=C(Cl)C(=O)c3ccccc3C2=O)cc1)c1ccc([N+](=O)[O-])cc1 | 0.9* | 1.1* | / | / | /
COC(=O)c1cc(NC(=O)CC2SCCNC2=O)cc(C(=O)OC)c1 (stereo not drawn) | 104.0 | 107.4 | 85.9 | 108.4 | 102.9
